Bioassay records (PubChem BioAssay)
Shown are actives, neighbours in structure and some others; about 2.2% of the full set was active somewhere.
miR-122 sensor: blocks miR-122 activity in Huh7 sensor cells | Huh7 miR-122 Renilla luciferase sensor, 48 h; neutral wells = 0, positive control = 100 | activation (reporter increase), % at 12.5 µM | actives 0.3% (n = 340,000) | AID 602342;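 active = mean replicate activation score at least 90 and every replicate individually at or above 90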;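 also: higher luciferase means less miR-122 activity so hits act as miR-122 inhibitors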
Jurkat NFkB inh: inhibitors of the PMA/ionomycin-induced NF-kB reporter in Jurkat cells | PMA/ionomycin-induced NF-kB luciferase reporter, luminescence | inhibition, % at 4 µM | actives 0.53% (n = 330,000); in the data active = inhibition above about 50%
FGF22 binding: FGF22 (human) thermal shift binding; Q9HCT0; recombinant FGF22 thermal shift, SYPRO orange fluorescence; percent of sucrose octasulfate shift, DMSO zero; activity (Tm shift, normalised), % at 9.99 µM; actives 1.5% (n = 340,000); AID 651658;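 active = mean Tm shift, scaled 0 neutral to 100 positive control, at about 1.3% or above, every replicate too, limit read from the data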
Target sequence (Q9HCT0 whole entry, looked up): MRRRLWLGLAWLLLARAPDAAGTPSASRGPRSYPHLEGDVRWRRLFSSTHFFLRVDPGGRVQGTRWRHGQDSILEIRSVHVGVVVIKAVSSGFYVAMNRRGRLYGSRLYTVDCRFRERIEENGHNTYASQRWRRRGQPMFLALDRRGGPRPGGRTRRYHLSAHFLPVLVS
697 NFkB inh: inhibitors of the PMA/ionomycin-induced NF-kB reporter in 697 B cells. 697 B-cell NF-kB luciferase reporter, 16 h. actives 0.33% (n = 330,000). inhibition, % at 4 µM. AID 435022; in the data active = inhibition above about 35%
NR2E3 ag-1: activates human photoreceptor nuclear receptor NR2E3. GST-NR2E3/biotin-RetCOR TR-FRET, 1536-well. inhibition of corepressor binding, % at 4.78 µM. Q9Y5X4. actives 0.12% (n = 320,000);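 active = percent inhibition above the cutoff of mean plus 3 SD of all tested compounds, set per screening campaign, cut at about 20% in these data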;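 also: 0% = DMSO wells and 100% = biotin wells as full block of FRET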
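Material: NR2E3–RetCOR corepressor complex / Incubation: Compound–protein incubation for 5 h at 4 °C / Dosing: compound at 4.8 µM, single dose / Detection: time-resolved FRET / Benchmarks: high control biotin, low control 0.6% DMSO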
NR2E3 ag-2: agonists of human NR2E3 nuclear receptor; inhibition of corepressor binding, % at 3.98 µM; Q9Y5X4; AID 602229; CHO-S Gal4-NCOR/VP16-NR2E3 two-hybrid, luciferase; actives 0.35% (n = 360,000);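 active = inhibition above the mean of all tested compounds plus 3 SD, cut at about 70% in these data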;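 also: 0% = DMSO with NR2E3 transfected cells and 100% = cells lacking NR2E3 construct; higher means lower luciferase signal from less NR2E3 corepressor binding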
Jurkat NFkB conf: lowers PMA/ionomycin-induced NF-kB signal in Jurkat cells. shares compounds with Jurkat NFkB inh. Jurkat NF-kB luciferase, 16 h. inhibition, % at 4 µM. actives 27% (n = 2,700). AID 435020;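 active = inhibition reaching about 45% at 4 µM in either replicate, limit read from the data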;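 also: plate controls were PMA/ionomycin stimulated DMSO wells for no effect and unstimulated DMSO wells for full effect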
* hit, by the source's call; . = not tested or not shown; [ ] = remark or other dose.

SMILES	miR-122 sensor	Jurkat NFkB inh	FGF22 binding	697 NFkB inh	NR2E3 ag-1	NR2E3 ag-2	Jurkat NFkB conf
COCC(=O)Nc1c(C(=O)Nc2ccc3c(c2)OCO3)oc2ccccc12	.	-74.7	-0.1	-64.5	-0.8	-18.6	.
CCCC(=O)Nc1ccc2c(c1)OC[C@H](C)N(Cc1ccccc1F)C[C@@H](C)[C@H](OC)CN(C)C2=O	.	.	-0.2	.	.	.	.
CC(=O)c1ccc(NC(=O)Nc2ccc(Cl)cc2)cc1	-1.2	-152.7	0.1	-128.5	4.9	-147.0	-84.5
COc1cc(C(=O)N2CCN(c3ccccc3OC)CC2)c([N+](=O)[O-])cc1OC	.	-2.8	0.0	4.3	-2.5	-18.8	.
CCNC(=O)C[C@@H]1CC[C@@H]2[C@@H](COc3ccc(NS(=O)(=O)c4ccccc4C)cc3C(=O)N2C)O1	11.4[16.7 µM]	.	0.0	.	.	.	.
C[C@H]1CCCCO[C@H](CN(C)Cc2ccc(C(F)(F)F)cc2)[C@@H](C)CN([C@@H](C)CO)C(=O)c2cc(NS(=O)(=O)c3cn(C)cn3)ccc2O1	3.4[16.7 µM]	.	0.0	.	.	.	.
CCN(CC)c1ccc(/C=N/NC(=O)c2cccc(S(=O)(=O)N3CCOCC3)c2)c(O)c1	-5.3	63.7*	43.4*	-9.8	1.2	-40.9	28.4
CC(=O)n1cc(N(C(=O)CCl)c2ccccc2)c2ccccc21	-18.5	72.2*	0.1	-46.5	-1.4	-25.1	11.2
CCOC(=O)CSc1nc2cc3c(cc2cc1C#N)OCO3	-1.0	-200.5	.	-161.2	-1.3	-135.7	-90.2
Cc1ccc(Nc2nc(N)c3ccccc3n2)cc1C	-11.4	-165.6	.	-248.0	.	-73.7	-119.7
Cn1nnnc1Sc1ncnc2scc(-c3cccc(S(C)(=O)=O)c3)c12	-13.8	-12.4	0.1	-10.6	4.9	-14.5	.
COc1cc2c(c(OC)c1OC)CC(c1ccccc1)=C(c1ccccc1)CC2NC(=O)C(F)(F)F (stereo not given)	.	.	0.2	.	.	.	.
Cc1ccc(N/C=C(/C#N)c2ccsc2)cc1C	.	-172.2	.	-160.5	-2.2	-144.9	-48.0
Cc1cccc(N2CCN(S(=O)(=O)c3cc(-c4cc(C)no4)ccc3C)CC2C)c1 (stereo not given)	.	64.0*	-0.1	-25.6	-2.3	-60.3	31.8
CN(C)c1cc[n+](CC(=O)Nc2ccc(Oc3ccccc3)cc2)cc1	-0.2	85.0*	42.4	-13.8	3.4	-3.5	36.0
Cc1cc(C)nc(Nc2ccccc2Br)n1	-12.4	-2.6	.	14.0	-0.4	-17.2	.
C[C@@H]1CN([C@H](C)CO)C(=O)c2cc(NC(=O)Nc3ccc4c(c3)OCO4)ccc2O[C@@H]1CN(C)Cc1ccccc1	-4.7[16.7 µM]	.	-0.1	.	.	.	.
CCN(CC)S(=O)(=O)c1ccc(NC(=O)c2ccc(CN3CCOCC3)cc2)cc1	-13.7	58.2*	.	5.4	0.9	0.8	57.7*
CC[n+]1ccccc1/C=C1\Sc2ccc(C)cc2N1C	.	69.3*	-0.1	-2.7	-1.7	-7.9	12.9
NC(=O)N1c2ccccc2C=Cc2ccccc21	0.4	-4.8	0.1	16.8	-0.9	-4.7	.
COc1cccc(CNC(=O)C[C@H]2CC[C@@H](NC(=O)C3CC3)[C@@H](CO)O2)c1	.	.	-0.1	.	.	.	.
COc1ccc(OC)c(C2(O)CSC(=Nc3cccnc3)N2Cc2ccco2)c1 (stereo not given)	-7.1	11.4	42.7	-6.3	-3.0	13.2	.
CC1(C)Cc2nc3sc4c(=O)n(CC(=O)NCc5ccccc5)cnc4c3cc2CO1	15.3	61.4*	.	-164.9	2.0	-4.8	39.6
O=C(Nc1ccc(S(=O)(=O)N2CCCC2)cc1)c1ccc(CN2CCOCC2)cc1	-29.2	34.8	.	-20.4	3.1	-19.1	.
CCN(CC)c1ccc2c(c1)OC(N)=C(C#N)C2c1cccnc1 (stereo not given)	83.1	56.4*	.	30.9	2.3	-75.5	6.1
CCn1c(SCC(=O)N/N=C/c2ccc(C)s2)nc2ccccc21	.	52.6*	.	-45.7	-1.4	-75.2	21.9
Cn1cnc(CCNC(=O)C[C@@H]2CC[C@H]3[C@@H](COC[C@@H](O)CN3C(=O)C3CCCC3)O2)c1	2.5[16.7 µM]	.	0.2	.	.	.	.
C[C@H](CO)N1C[C@H](C)[C@H](CN(C)Cc2ccc(C(F)(F)F)cc2)Oc2c(NC(=O)Nc3ccccc3)cccc2C1=O	25.7[16.7 µM]	.	-0.7	.	.	.	.
